Blank lines part the entries; values can stand above or below the compound they belong to.
How the values were obtained:
[1] = system: MCF-7 cells expressing VP16-CREB; assay: MTT assay in MCF-7 cells expressing VP16-CREB versus parental MCF-7; type: cell-based; details: 48 h
Method in brief: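 MCF-7 cells were lipofected with a plasmid encoding Flag-tagged VP16-CREB. From 2 days post-transfection they were selected in 2 mg/mL G418 until a stable colony formed, and expression was checked by anti-FLAG blot. The stable line and parental MCF-7 were treated in triplicate for 48 h, and live cells were quantified by MTT. Student's t-test was used.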

[2] = system: CREB-mediated gene transcription in HEK 293T cells; details: cited from earlier work
KIX–KID interaction = KIX–KID interaction (Homo sapiens, UniProt Q92793); details: cited from earlier work
KIX–KID interaction, sequence (Q92793 587-666 limits assumed): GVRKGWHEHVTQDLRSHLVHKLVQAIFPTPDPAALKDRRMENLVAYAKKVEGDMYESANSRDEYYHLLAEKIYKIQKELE

[3] = system: A549, MCF-7, MDA-MB-231 and MDA-MB-468; assay: MTT growth inhibition, average of four cancer cell lines; type: cell-based; details: read-out: GI50 Average
Method in brief: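 Each of the four lines, grown in DMEM with 10% FBS at 37 °C and 5% CO2, was incubated with the test compound for 72 h, and growth was read by MTT absorbance at 570 nm. Percent growth was 100 × (treated − time-0)/(medium control − time-0). GI50 came from non-linear regression of the growth–concentration curve, and the four mean GI50s were averaged. Single experiments were run in duplicate where no SD is given.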

[4] = system: normal human mammary epithelial cells (HMEC); assay: HMEC growth inhibition, trypan blue exclusion assay; type: cell-based; details: 10 µM and lower, 48 h
Method in brief: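 Proliferating normal HMEC were cultured routinely in MEGM complete medium with penicillin/streptomycin at 37 °C under 5% CO2. On the day of treatment the medium was changed to DMEM with 10% FBS. Cells were exposed to various test compound concentrations in triplicate for 48 h, then live cells were counted by trypan blue exclusion. One-way ANOVA was used.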

A549 cells = assay: Annexin-V/PI flow cytometry apoptosis assay; type: cell-based; details: 10 µM, 48 h, vehicle […]
[5] = system: p53-mediated gene transcription; assay: p53 transcription reporter assay; type: cell-based; details: transcription reporter assay (Fig. S2)
VEGF [6] = assay: VEGF ELISA assay of A549 culture media; type: cell-based; details: A549 cells, 24 h
Method in brief: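 A549 cells were treated in duplicate with the indicated test compound concentrations for 24 h. VEGF in the culture medium was measured by ELISA and normalised to medium protein concentration. One-way ANOVA was used.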

Bcl-2 [7] = assay: Western blot of Bcl-2 in A549 cells; type: cell-based; details: increasing concentrations, 48 h
Method in brief: (§1)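 Exponentially growing A549 cells were treated with different test compound concentrations for 48 h and washed twice in cold PBS (pH 7.4). They were lysed in NP-40 buffer (50 mM Tris-HCl pH 8.0, 5 mM EDTA, 150 mM NaCl, 1 mM DTT, 0.5% NP-40) containing 8 M urea. Equal protein was run on 10% SDS-PAGE, transferred to PVDF and probed with specific antibodies, using GAPDH as the loading control.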

[8] = system: human foreskin fibroblast (HFF) cells; assay: HFF growth inhibition, trypan blue exclusion assay; type: cell-based; details: 48 h
Method in brief: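 HFF cells were maintained in DMEM with 10% FBS and penicillin/streptomycin at 37 °C under 5% CO2. Cells were treated with increasing test compound concentrations in triplicate for 48 h, and live cells were counted by trypan blue exclusion.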

p21 [9] = assay: qRT-PCR of p21 transcript in A549 cells; type: cell-based; details: 4 h
Method in brief: (§2)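 Exponentially growing A549 cells were treated in duplicate for 4 h. Total RNA was extracted and DNase-treated at 37 °C for 30 min, then cDNA was made with random primers. Transcripts were quantified by SYBR Green qPCR, normalised to HPRT, using the 2−ΔΔCt method. One-way ANOVA was used.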

VEGF [10] = assay: qRT-PCR of VEGF transcript in A549 cells; type: cell-based; details: 4 h
Method in brief: as §2

p21 [11] = assay: Western blot of p21 in A549 cells; type: cell-based; details: all concentrations tested, 48 h
Method in brief: as §1

[12] = system: VP16-CREB-mediated gene transcription; details: cited from earlier work
[13] = system: poly (ADP-ribose) polymerase (PARP); assay: Western blot of PARP cleavage in A549 cells; type: cell-based; details: 48 h
Method in brief: as §1

NCI-60 cancer cell panel = assay: NCI-60 cancer cell panel; type: cell-based; details: Fig. S1
Bcl-2 [14] = assay: qRT-PCR of bcl-2 transcript in A549 cells; type: cell-based; details: 4 h
Method in brief: as §2

Compound: CN(C(=O)c1cc2ccccc2cc1O)c1ccc(Cl)cc1 [Compound 11]
sensitivity of MCF-7 cells expressing VP16-CREB compared to parental MCF-7 cells [1]: equally effective | inhibition of CREB's activity [2]: did not inhibit | inhibition of KIX–KID interaction (KIX–KID interaction): did not inhibit

Compound: O=C(Nc1ccc(C(F)(F)F)cc1)c1cc2ccccc2cc1O [Compound 1i, 3-Hydroxy-N-(4-trifluoromethylphenyl)-2-naphthamide]
GI50 [3]: 33.8 µM

Compound: O=C(Nc1ccc(O)cc1)c1cc2ccccc2cc1O [Compound 1h, 3-Hydroxy-N-(4-hydroxyphenyl)-2-naphthamide]
GI50 [3]: > 50.8 µM

Compound: Nc1ccc(NC(=O)c2cc3ccccc3cc2O)cc1 [Compound 1g, N-(4-Aminophenyl)-3-hydroxy-2-naphthamide]
GI50 [3]: > 59.1 µM

Compound: O=C(Nc1ccc(Br)cc1)c1cc2ccccc2cc1O [Compound 1e, N-(4-Bromophenyl)-3-hydroxy-2-naphthamide]
GI50 [3]: 5.59 µM

Compound: COc1ccc(NC(=O)c2cc3ccccc3cc2O)cc1 [Compound 1j, 3-Hydroxy-N-(4-methoxyphenyl)-2-naphthamide]
GI50 [3]: 61.7 µM

Compound: O=C(Nc1ccccc1Cl)c1cc2ccccc2cc1O [Compound 1c, N-(2-Chlorophenyl)-3-hydroxy-2-naphthamide]
GI50 [3]: 7.73 µM

Compound: O=C(Nc1ccc(I)cc1)c1cc2ccccc2cc1O [Compound 1f, 3-Hydroxy-N-(4-iodophenyl)-2-naphthamide]
GI50 [3]: 6.52 µM

Compound: O=C(Nc1ccc(Cl)cc1)c1cc2ccccc2cc1O [Compound 1a, naphthol AS-E]
GI50 [3]: 2.38 µM | toxicity to HMEC (number of live cells) [4]: little or no toxicity | cells undergoing apoptosis (annexin+/PI−) (A549 cells): Up to 19.4% | inhibition of p53-mediated gene transcription [5]: not inhibited | expression of VEGF in culture media (VEGF [6]): down-regulated | expression level of Bcl-2 protein (Bcl-2 [7]): decreased | toxicity to HFF cells (number of live cells) [8]: did not observe significant toxicity | transcript level of p21 (p21 [9]): essentially unchanged | transcript level of VEGF (VEGF [10]): decreased | sensitivity of MCF-7 cells expressing VP16-CREB compared to parental MCF-7 cells [1]: more resistant | expression of p21 protein (p21 [11]): unchanged | inhibition of VP16-CREB-mediated gene transcription [12]: did not inhibit | cleavage of PARP [13]: observed | growth inhibition in NCI-60 panel (NCI-60 cancer cell panel): inhibited the growth of most of the cancer cells | transcript level of bcl-2 (Bcl-2 [14]): decreased

Compound: O=C(Nc1cccc(Cl)c1)c1cc2ccccc2cc1O [Compound 1b, N-(3-Chlorophenyl)-3-hydroxy-2-naphthamide]
GI50 [3]: 3.4 µM

Compound: O=C(Nc1ccc(F)cc1)c1cc2ccccc2cc1O [Compound 1d, N-(4-Fluorophenyl)-3-hydroxy-2-naphthamide]
GI50 [3]: 6.29 µM

Continued, values first:

GI50 [3]: 5.35 µM
Compound: O=C(Nc1ccc(F)c(F)c1)c1cc2ccccc2cc1O [Compound 1k, N-(3,4-Difluorophenyl)-3-hydroxy-2-naphthamide]

GI50 [3]: 33 µM
Compound: O=C(Nc1ccccn1)c1cc2ccccc2cc1O [Compound 10a, 3-Hydroxy-N-(pyridin-2-yl)-2-naphthamide]

GI50 [3]: 34.9 µM
Compound: O=C(Nc1ccncc1)c1cc2ccccc2cc1O [Compound 10b, 3-Hydroxy-N-(pyridin-4-yl)-2-naphthamide]

GI50 [3]: > 47.2 µM
Compound: O=C(Nc1cnccn1)c1cc2ccccc2cc1O [Compound 10c, 3-Hydroxy-N-(pyrazin-2-yl)-2-naphthamide]

GI50 [3]: 3.39 µM
Compound: O=C(Nc1ccc(F)c(Cl)c1)c1cc2ccccc2cc1O [Compound 1l, N-(3-Chloro-4-fluorophenyl)-3-hydroxy-2-naphthamide]
